From ChEMBL document CHEMBL4017508, “Design, Synthesis, and Biological Evaluation of Novel Type I1/2 p38α MAP Kinase Inhibitors with Excellent Selectivity, High Potency, and Prolonged Target Residence Time by Interfering with the R-Spine” (J Med Chem, 2017)

Columns and labels:
[1] = Metabolic stability in rat liver microsomes after 180 mins in presence of NADPH by LC-MS analysis; type: ADME, microsome; details: read-out: Stability
Summary of the method: (§1)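 Incubation with rat liver microsomes for 180 min, run in triplicate; mean ± standard deviation reported. Parent decrease and percentage of formed metabolites were followed by LC-MS. Samples were dissolved in MeOH and separated on a C18 core-shell column at 20 °C. The gradient ran from 5 to 100% acetonitrile against water, both with 0.1% formic acid, at 500 μL/min. Detection used ESI+.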

Liver = assay: Drug metabolism in rat liver microsomes assessed as metabolite formation after 180 mins in presence of NADPH by LC-MS analysis; type: ADME, microsome; details: 3 h; summary of the method: as §1

remaining at 3 h [1] [%]	Drug metabolism (Liver)	Compound
66.7		O=C(NCCN1CCOCC1)c1ccc2c(c1)C(=O)c1ccc(Nc3cc(NC(=O)c4cccs4)c(F)cc3F)cc1CC2
65.6		CNC(=O)c1ccc2c(c1)C(=O)c1ccc(Nc3ccc(F)c(NC(=O)c4ccccc4)c3)cc1CC2
76.6		O=C(NCC(O)CO)c1ccc2c(c1)C(=O)c1ccc(Nc3cc(NC(=O)c4cccs4)c(F)cc3F)cc1CC2 (configuration not stated)
40.6		O=C(NCCN1CCOCC1)c1ccc2c(c1)C(=O)c1ccc(Nc3ccc(F)c(NC(=O)c4ccccc4)c3)cc1CC2 [FS-694]
14.8		O=C(NCCN1CCOCC1)c1ccc2c(c1)C(=O)c1ccc(Nc3ccc(F)c(NC(=O)c4ccccc4)c3)cc1OC2

The next lines start with the compound.

Compound	remaining at 3 h [1] [%]	Drug metabolism (Liver)
O=C(NCC(O)CO)c1ccc2c(c1)C(=O)c1ccc(Nc3ccc(F)c(NC(=O)C4CC4)c3)cc1CC2 (configuration not stated)	95.2	Metabolite_Notdetected
CNC(=O)c1ccc2c(c1)C(=O)c1ccc(Nc3ccc(F)c(NC(=O)C4CC4)c3)cc1CC2	79.5	
CNC(=O)c1ccc2c(c1)C(=O)c1ccc(Nc3cccc(C(=O)NC4CC4)c3F)cc1CC2	61.6	
O=C(NCC(O)CO)c1ccc2c(c1)C(=O)c1ccc(Nc3cc(NC(=O)c4cccs4)c(F)cc3F)cc1OC2 (configuration not stated)	48.7	
O=C(NCCN1CCOCC1)c1ccc2c(c1)C(=O)c1ccc(Nc3ccc(F)c(NC(=O)c4cccs4)c3)cc1CC2	57.1	
O=C(NCCO)c1ccc2c(c1)C(=O)c1ccc(Nc3cc(NC(=O)c4cccs4)c(F)cc3F)cc1CC2	66.9	
